This is an account of results in PubChem BioAssay AID1665 (Sanford-Burnham Center for Chemical Genomics, 2009).

Hit rate of the full screen: of about 190,000 compounds, about 590 (0.31%) were called active.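 The calls were made as follows: active = nuclear translocation activity above 50% at 5 µM, with a well cell count of 50 or more; inconclusive = wells under 50 cells across six images, flagged as toxic; inactive = the rest.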 The full list was thinned out, with actives kept by preference.

The nature of the assay: beta-catenin nuclear localization change in HeLa – imaging, HeLa cells, immunofluorescence, high-content, primary screen (AID 1665).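 As to nuclear translocation activity: per-cell ratio of nuclear to cytoplasmic median beta-catenin stain intensity; plate controls were DMSO negative control for no effect and GSK-3 inhibitor IX positive control for full effect.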 The settings on record: at 5 µM; cell count: HeLa beta-catenin nuclear translocation, measured here: cell count, cytotoxicity flag; nuclear translocation activity: stronger effect = higher value. In short, it runs like this:
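Read-out: Nuclear/cytoplasmic beta-catenin signal ratio, % activation | Assay system: Human HeLa cell line | Times: 24 h compound exposure at 37°C, 5% CO2 | Signal: Fluorescence imaging of beta-catenin antibody stain plus DAPI | Dosing: 5 µM primary, 0.02–20 µM confirmation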
`Nc1nc(SC23CC4CC(CC(C4)C2)C3)ns1`: the cell count worked out at 1340 cells and the nuclear translocation activity was 0.7% (inactive).

Regarding `CCc1nc2sc(C(=O)O)c(N)c2c2c1CCCC2`, the cell count was 1230 cells and the nuclear translocation activity is 2.4% (inactive).

With `O=C(NNC(=O)c1cc2c(s1)CCCC2)c1ccccc1`, the cell count is 547 cells and the nuclear translocation activity is -1.8% (inactive).

With `Cc1cc(F)ccc1NC(=O)C(C)n1c2ccccc2c2nc(=O)cc(C)n21` (stereo unspecified), the cell count is 1290 cells and the nuclear translocation activity was -0.2% (inactive).

`C=CCOC(=O)C1=C(C)NC(SCC(=O)OCC)=C(C#N)C1c1ccc(C)cc1` (stereo unspecified): the cell count amounted to 1350 cells and the nuclear translocation activity is 0.1% (inactive).

On to `CC[C@]1(O)C[C@@H]2CN(CCc3c([nH]c4ccccc34)[C@@](C(=O)OC)(c3cc4c(cc3OC)N(C)[C@H]3[C@@](O)(C(=O)OC)[C@H](OC(C)=O)[C@]5(CC)C=CCN6CC[C@]43[C@@H]65)C2)C1`, for which the cell count came out at 560 cells and the nuclear translocation activity was -2% (inactive).

In the case of `CC(=O)NC1=NN(C(C)=O)C(C)(c2ccc(Cl)s2)S1` (stereo unspecified), the cell count is 101 cells and the nuclear translocation activity was 68.6% (active).

For the compound `C[C@@H](NC(=O)OC(C)(C)C)c1nnc(S(=O)(=O)Cc2ccccc2)o1`, the cell count is 1360 cells and the nuclear translocation activity is -0.8% (inactive).

`COCCCn1c(-c2cccs2)nc2nc3ccccc3nc21`: the cell count turned out to be 1370 cells and the nuclear translocation activity was -0.5% (inactive).

In the case of `O=C(O)C(NS(=O)(=O)c1cccc2nsnc12)c1ccccc1` (stereo unspecified), the cell count came out at 1330 cells and the nuclear translocation activity was -1% (inactive).

With `CC(/C=C/C1(O)C(C)CC(=O)CC1(C)C)OC1OC(CO)C(O)C(O)C1O` (stereo unspecified), the cell count was determined as 1080 cells and the nuclear translocation activity is -3% (inactive).

Take `O=C(c1c(Cl)cccc1Cl)N1CCN(c2cccc3[nH]ccc23)CC1`: the cell count came to 1260 cells and the nuclear translocation activity is -1.5% (inactive).

As to `Nc1ccc(C(=O)OCC(=O)NC2CCS(=O)(=O)C2)cc1[N+](=O)[O-]` (stereo unspecified), the cell count amounted to 1260 cells and the nuclear translocation activity is -3.1% (inactive).

`Cc1nnc2n1N=C(c1ccc3c(c1)NC(=O)CO3)CS2`: the cell count amounted to 1300 cells and the nuclear translocation activity is -0.7% (inactive).

In the case of `CC(CNS(=O)(=O)c1ccc(Br)cc1)CN(C)C` (stereo unspecified), the cell count worked out at 1320 cells and the nuclear translocation activity is 0.2% (inactive).

In the case of `CCOCCn1c(-c2ccccc2)nc2ccccc21`, the cell count was 1340 cells and the nuclear translocation activity was -0.7% (inactive).

For the compound `Cc1ccc(OCC(=O)N/N=C\c2ccco2)c(C)c1`, the cell count was 1340 cells and the nuclear translocation activity was -1.4% (inactive).

On to `CCOc1cccc(-c2nnc3sc(COc4ccc(OC)cc4)nn23)c1`, for which the cell count is 1020 cells and the nuclear translocation activity was -0.9% (inactive).

For `COc1ccc2c(CC(=O)OCC(=O)NC(N)=O)coc2c1`, the cell count was found to be 1100 cells and the nuclear translocation activity is -0.9% (inactive).

On to `Nc1ccc2nn(-c3ccc(Cl)cc3)nc2c1`, for which the cell count was found to be 1360 cells and the nuclear translocation activity is 1% (inactive).

In the case of `COc1ccc(NC(=O)c2cn(-c3ccccc3)nc2SC)cc1`, the cell count was 1240 cells and the nuclear translocation activity is 0.1% (inactive).

With `COc1ccc(CCN2C(=O)N(c3ccc(OC)cc3)C(=O)C2CC(=O)Nc2ccc(OC)cc2)cc1` (stereo unspecified), the cell count stood at 1360 cells and the nuclear translocation activity was -0.8% (inactive).

Regarding `CSc1ccc(/C=N\NC(=O)COc2ccc(Cl)cc2Br)cc1`, the cell count was determined as 812 cells and the nuclear translocation activity was -1.4% (inactive).

In the case of `c1csc(-c2nnc(COc3ncnc4sccc34)o2)c1`, the cell count stood at 1250 cells and the nuclear translocation activity is 2.6% (inactive).

Take `CCOC(=O)c1c(NC(=O)NC(C)(C)C)sc2c1CCN(C)C2`: the cell count is 1280 cells and the nuclear translocation activity is 0.5% (inactive).

For `O=C(Nc1nnc(CCN2CCCCC2)s1)c1cccc(Cl)c1`, the cell count turned out to be 1310 cells and the nuclear translocation activity is 0.2% (inactive).

Regarding `CCc1cccc(CC)c1NC(=S)Nc1ccc2cn[nH]c2c1`, the cell count stood at 1270 cells and the nuclear translocation activity was 0.8% (inactive).

As to `O=C(NC(=O)N1CCSCC1)c1c(Cl)cccc1Cl`, the cell count stood at 1280 cells and the nuclear translocation activity was 0.2% (inactive).

For the compound `Cn1c(SCC(=O)N2CCOCC2)nnc1-c1ccc2ncccc2c1`, the cell count stood at 1320 cells and the nuclear translocation activity was 0.1% (inactive).

Consider `Cc1ccc(CCC(=O)Nc2ncc(Cc3cc(Cl)ccc3Cl)s2)o1`, for which the cell count stood at 142 cells and the nuclear translocation activity was 73.2% (active).

Take `CCCC(=O)Nc1nc2ccc(NC(=O)c3c(F)c(F)c(OC)c(F)c3F)cc2s1`: the cell count came to 260 cells and the nuclear translocation activity was 57.6% (active).

For the compound `COC(=O)CNc1nc(Cl)nc(N2CCC(C)CC2)n1`, the cell count is 1320 cells and the nuclear translocation activity is -0.1% (inactive).

As to `CCOc1cccc(-n2nnnc2-c2ccc(OC)cc2)c1`, the cell count was determined as 184 cells and the nuclear translocation activity was 63.9% (active).

Take `Oc1ccc2ccccc2c1C=Nc1ccccc1`: the cell count worked out at 1230 cells and the nuclear translocation activity was 1.3% (inactive).

Take `CCCNc1c(N)c(=O)c1=O`: the cell count was 1380 cells and the nuclear translocation activity is -0.4% (inactive).

`Cc1ccc(C(=O)NNC(=O)c2cccs2)cc1`: the cell count amounted to 1120 cells and the nuclear translocation activity was -0.6% (inactive).

Regarding `O=C(NC1=NCCS1)c1ccc(Cl)s1`, the cell count was determined as 998 cells and the nuclear translocation activity was 1.4% (inactive).

As for `Cc1ccc(/C=N/NC(=S)NC2CCCCC2)o1`, the cell count was 1310 cells and the nuclear translocation activity is -0.8% (inactive).

Regarding `Cc1ccc(/C=N/NC(=S)Nc2cccc(S(=O)(=O)N(C)C)c2)o1`, the cell count came to 1210 cells and the nuclear translocation activity was 2.8% (inactive).

For the compound `O=C(COC(=O)c1cc(S(=O)(=O)N2CCCCC2)ccc1Cl)NCc1ccco1`, the cell count turned out to be 1080 cells and the nuclear translocation activity was -1.5% (inactive).

For the compound `COC(=O)c1cc(NC(=O)c2ccco2)ccc1N1CCOCC1`, the cell count was 1200 cells and the nuclear translocation activity is -0.7% (inactive).

`O=C(Nc1ccc(S(=O)(=O)N2CCOCC2)cc1)c1ccc2ncsc2c1`: the cell count turned out to be 1420 cells and the nuclear translocation activity is -1.2% (inactive).

Consider `Cc1cccc(N(C)C(=O)c2cc3c(=O)[nH]c4ccc(C)cc4c3s2)c1`, for which the cell count amounted to 369 cells and the nuclear translocation activity is 61.3% (active).

As to `Cc1cc(C)n(-c2nc(C(F)(F)F)nc3ccccc23)n1`, the cell count came to 998 cells and the nuclear translocation activity is 0% (inactive).

Turning to `Cc1noc(C)c1C(=O)OCC(=O)N1CCN(S(=O)(=O)c2ccc3ccccc3c2)CC1`, the cell count was found to be 1300 cells and the nuclear translocation activity was 0.1% (inactive).

In the case of `COc1ccc(N2C(=O)c3ccccc3NC2c2ccc(OC)c(CN3CCOCC3)c2)cc1` (stereo unspecified), the cell count stood at 1290 cells and the nuclear translocation activity is 0.6% (inactive).

As for `O=C(CSc1nnc(SCc2ccc(F)cc2)s1)Nc1ccc(C(=O)O)cc1`, the cell count was determined as 1300 cells and the nuclear translocation activity was -1% (inactive).

In the case of `Cc1cc2c(cc1C)N(Cc1ccccc1)C1=NCCCN12`, the cell count was found to be 1210 cells and the nuclear translocation activity is -0.7% (inactive).

Turning to `Cc1cc(Nc2ccc(Cl)cc2)nc(N2CCOCC2)n1`, the cell count came to 1280 cells and the nuclear translocation activity was -0.7% (inactive).

With `O=C(NNC(=S)NC1CC2CCC1C2)c1ccc(Cl)cc1` (stereo unspecified), the cell count came to 1150 cells and the nuclear translocation activity is -1.4% (inactive).

As for `Cc1nn2c(NCCN(C)C)c3c(nc2c1-c1ccccc1)CCC3`, the cell count is 1430 cells and the nuclear translocation activity is 0.3% (inactive).

For `Cc1ccc(F)cc1NC(=O)N1CCCN(c2ccc(C(F)(F)F)cn2)CC1`, the cell count worked out at 1280 cells and the nuclear translocation activity was -1% (inactive).

With `Cc1[nH]n(-c2ccccc2)c(=O)c1N=Nc1ccccc1C(=O)N1CCCCC1`, the cell count was 1360 cells and the nuclear translocation activity was 0.5% (inactive).
